Assay results from ChEMBL document CHEMBL4325889, “Natural products hybrids: 3,5,4'-Trimethoxystilbene-5,6,7-trimethoxyflavone chimeric analogs as potential cytotoxic agents against diverse human cancer cells” (Eur J Med Chem, 2019).

What was measured:
Assay type in all cases: functional
NCI-H322M = assay: Growth inhibition of human NCI-H322M cells at 10 uM after 48 hrs by SRB assay relative to control; conditions: read-out: GI
In short: (§1)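 Screened at the National Cancer Institute by the standard NCI protocol using the sulforhodamine B assay, which measures cellular protein. Single dose of 10 µM. Result is percent growth inhibition; values above 100% mean cell number fell below the initial population. Values are the average of duplicates.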

HCT-116 = assay: Growth inhibition of human HCT116 cells at 10 uM after 48 hrs by SRB assay relative to control; conditions: HCT-116, 48 h, read-out: GI; in short: as §1
LOX IMVI = assay: Growth inhibition of human LOXIMVI cells at 10 uM after 48 hrs by SRB assay relative to control; conditions: read-out: GI; in short: as §1
Hs-578T = assay: Growth inhibition of human Hs 578T cells at 10 uM after 48 hrs by SRB assay relative to control; conditions: read-out: GI; in short: as §1
SF-295 = assay: Growth inhibition of human SF295 cells at 10 uM after 48 hrs by SRB assay relative to control; conditions: SF-295, 48 h, read-out: GI; in short: as §1
A549 = assay: Growth inhibition of human A549 cells at 10 uM after 48 hrs by SRB assay relative to control; conditions: A549, 48 h, read-out: GI; in short: as §1
MDA-MB-468 = assay: Growth inhibition of human MDA-MB-468 cells at 10 uM after 48 hrs by SRB assay relative to control; conditions: MDA-MB-468, 48 h, read-out: GI; in short: as §1
NCI-H23 = assay: Growth inhibition of human NCI-H23 cells at 10 uM after 48 hrs by SRB assay relative to control; conditions: NCI-H23, 48 h, read-out: GI; in short: as §1
SR = assay: Growth inhibition of human SR cells at 10 uM after 48 hrs by SRB assay relative to control; conditions: read-out: GI
In short: (§2)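 NCI screen against its human cancer cell line panel by the standard NCI protocol, SRB protein stain. Single dose of 10 μM. Percent growth inhibition versus control; values above 100% mean the cell population fell below the starting number. Each value is the mean of duplicates.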

RPMI-8226 = assay: Growth inhibition of human RPMI8226 cells at 10 uM after 48 hrs by SRB assay relative to control; conditions: RPMI-8226, 48 h, read-out: GI; in short: as §1
K562 = assay: Growth inhibition of human K562 cells at 10 uM after 48 hrs by SRB assay relative to control; conditions: K562, 48 h, read-out: GI; in short: as §1
SK-MEL-2 = assay: Growth inhibition of human SK-MEL-2 cells at 10 uM after 48 hrs by SRB assay relative to control; conditions: SK-MEL-2, 48 h, read-out: GI; in short: as §1
HOP-92 = assay: Growth inhibition of human HOP92 cells at 10 uM after 48 hrs by SRB assay relative to control; conditions: HOP-92, 48 h, read-out: GI; in short: as §1
786-0 = assay: Growth inhibition of human 786-0 cells at 10 uM after 48 hrs by SRB assay relative to control; conditions: 786-0, 48 h, read-out: GI; in short: as §1
U-251 = assay: Growth inhibition of human U251 cells at 10 uM after 48 hrs by SRB assay relative to control; conditions: U-251, 48 h, read-out: GI; in short: as §2
IGROV-1 = assay: Growth inhibition of human IGROV1 cells at 10 uM after 48 hrs by SRB assay relative to control; conditions: IGROV-1, 48 h, read-out: GI; in short: as §1
DU-145 = assay: Growth inhibition of human DU145 cells at 10 uM after 48 hrs by SRB assay relative to control; conditions: DU-145, 48 h, read-out: GI; in short: as §1
SK-MEL-5 = assay: Growth inhibition of human SK-MEL-5 cells at 10 uM after 48 hrs by SRB assay relative to control; conditions: SK-MEL-5, 48 h, read-out: GI; in short: as §1
HCC 2998 = assay: Growth inhibition of human HCC2998 cells at 10 uM after 48 hrs by SRB assay relative to control; conditions: HCC 2998, 48 h, read-out: GI; in short: as §1
MCF7 = assay: Growth inhibition of human MCF7 cells at 10 uM after 48 hrs by SRB assay relative to control; conditions: MCF7, 48 h, read-out: GI; in short: as §1
HCT-15 = assay: Growth inhibition of human HCT15 cells at 10 uM after 48 hrs by SRB assay relative to control; conditions: HCT-15, 48 h, read-out: GI; in short: as §1
SN12C = assay: Growth inhibition of human SN12C cells at 10 uM after 48 hrs by SRB assay relative to control; conditions: read-out: GI; in short: as §1
RXF 393 = assay: Growth inhibition of human RXF393 cells at 10 uM after 48 hrs by SRB assay relative to control; conditions: RXF 393, 48 h, read-out: GI; in short: as §1
UACC-257 = assay: Growth inhibition of human UACC257 cells at 10 uM after 48 hrs by SRB assay relative to control; conditions: UACC-257, 48 h, read-out: GI; in short: as §2
SNB-75 = assay: Growth inhibition of human SNB75 cells at 10 uM after 48 hrs by SRB assay relative to control; conditions: SNB-75, 48 h, read-out: GI; in short: as §2
NCI/ADR-RES = assay: Growth inhibition of human NCI/ADR-RES cells at 10 uM after 48 hrs by SRB assay relative to control; conditions: read-out: GI; in short: as §1
SK-MEL-28 = assay: Growth inhibition of human SK-MEL-28 cells at 10 uM after 48 hrs by SRB assay relative to control; conditions: SK-MEL-28, 48 h, read-out: GI; in short: as §1
NCI-H226 = assay: Growth inhibition of human NCI-H226 cells at 10 uM after 48 hrs by SRB assay relative to control; conditions: NCI-H226, 48 h, read-out: GI; in short: as §1
Malme-3M = assay: Growth inhibition of human MALME-3M cells at 10 uM after 48 hrs by SRB assay relative to control; conditions: read-out: GI; in short: as §1
CCRF-CEM = assay: Growth inhibition of human CCRF-CEM cells at 10 uM after 48 hrs by SRB assay relative to control; conditions: read-out: GI; in short: as §1
TK-10 = assay: Growth inhibition of human TK10 cells at 10 uM after 48 hrs by SRB assay relative to control; conditions: TK-10, 48 h, read-out: GI; in short: as §2
SF-539 = assay: Growth inhibition of human SF539 cells at 10 uM after 48 hrs by SRB assay relative to control; conditions: SF-539, 48 h, read-out: GI; in short: as §1
HL-60(TB) = assay: Growth inhibition of human HL-60(TB) cells at 10 uM after 48 hrs by SRB assay relative to control; conditions: HL-60, 48 h, read-out: GI
In short: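 Run at NCI under its standard single-dose protocol against a leukemia cell panel. Cells were exposed to 10 µM; growth was read by sulforhodamine B staining of cellular protein and expressed as % growth inhibition versus untreated control. Values above 100% mean the cell population fell below the starting count (cytocidal). Each value is the average of duplicates.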

COLO 205 = assay: Growth inhibition of human COLO205 cells at 10 uM after 48 hrs by SRB assay relative to control; conditions: COLO 205, 48 h, read-out: GI; in short: as §1

SMILES: COc1cc2oc(-c3cccc(NC(=O)c4ccc5c(c4)OCO5)c3)cc(=O)c2c(OC)c1OC
- inhibition of growth at 10 µM (NCI-H322M): 56.5%
- inhibition of growth at 10 µM (HCT-116): 64.5%
- inhibition of growth at 10 µM (LOX IMVI): 60.5%
- inhibition of growth at 10 µM (Hs-578T): 54.8%
- inhibition of growth at 10 µM (SF-295): 46.1%
- inhibition of growth at 10 µM (A549): 48.7%
- inhibition of growth at 10 µM (MDA-MB-468): 24.5%
- inhibition of growth at 10 µM (NCI-H23): 47.1%
- inhibition of growth at 10 µM (SR): 88.5%
- inhibition of growth at 10 µM (RPMI-8226): 154%
- inhibition of growth at 10 µM (K562): 82.6%
- inhibition of growth at 10 µM (SK-MEL-2): 37.6%
- inhibition of growth at 10 µM (HOP-92): 106%
- inhibition of growth at 10 µM (786-0): 80.5%
- inhibition of growth at 10 µM (U-251): 67.5%
- inhibition of growth at 10 µM (IGROV-1): 53%
- inhibition of growth at 10 µM (DU-145): 47.1%
- inhibition of growth at 10 µM (SK-MEL-5): 83.6%
- inhibition of growth at 10 µM (HCC 2998): 46.9%
- inhibition of growth at 10 µM (MCF7): 56.4%
- inhibition of growth at 10 µM (HCT-15): 67.9%
- inhibition of growth at 10 µM (SN12C): 57.9%
- inhibition of growth at 10 µM (RXF 393): 53.5%
- inhibition of growth at 10 µM (UACC-257): 22.7%
- inhibition of growth at 10 µM (SNB-75): 32.6%
- inhibition of growth at 10 µM (NCI/ADR-RES): 42.4%
- inhibition of growth at 10 µM (SK-MEL-28): 44.9%
- inhibition of growth at 10 µM (NCI-H226): 34.3%
- inhibition of growth at 10 µM (Malme-3M): 23.6%
- inhibition of growth at 10 µM (CCRF-CEM): 112%
- inhibition of growth at 10 µM (TK-10): 38.4%
- inhibition of growth at 10 µM (SF-539): 43%
- inhibition of growth at 10 µM (HL-60(TB)): 65.4%
- inhibition of growth at 10 µM (COLO 205): 31.9%
